Assay results reported in ChEMBL document CHEMBL1148541, “Biological evaluation of 1-alkyl-3-phenylthioureas as orally active HDL-elevating agents” (Bioorg Med Chem Lett, 2006).

Legend:
Rattus norvegicus [1] = assay: Increase of Apolipoprotein A-I level in cholesterol-fed male rats at 79 mg/kg/day relative to control; assay type: functional
Summary of the method: (§1)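 Drug mixed into diet, fed ad libitum for 8 days to groups of six male Sprague–Dawley rats on a cholesterol diet. Serum Apo A-I measured by SDS–polyacrylamide gel electrophoresis or by rat competition ELISA. Reported as % change versus untreated controls, with significance set at p < 0.05.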

Rattus norvegicus [2] = assay: Increase of total cholesterol level in cholesterol-fed male rats at 79 mg/kg/day relative to control; assay type: functional
Summary of the method: (§2)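 Dietary (ad libitum) dosing of groups of six male Sprague–Dawley rats on a cholesterol diet for 8 days. Serum total cholesterol was quantitated enzymatically by a colorimetric method and expressed as % change relative to untreated controls, with significance at p < 0.05.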

Rattus norvegicus [3] = assay: Triglyceride level in cholesterol-fed male rats at 79 mg/kg/day relative to control; assay type: functional
Summary of the method: (§3)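 Male Sprague–Dawley rats on a cholesterol diet, in groups of six, received the compound in the diet ad libitum for 8 days. Serum triglycerides are expressed as % change relative to untreated controls, with significance at p < 0.05 versus controls.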

Rattus norvegicus [4] = assay: Increase of HDL level in cholesterol-fed male rats by FPLC method at 79 mg/kg/day relative to control; assay type: functional
Summary of the method: (§4)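 Groups of six male Sprague–Dawley rats on a cholesterol diet received drug in the diet, ad libitum, for 8 days. Serum lipoproteins separated by FPLC, adapted for robotic automation, and cholesterol quantitated enzymatically by colorimetry. HDL given as % change versus untreated controls, with significance set at p < 0.05.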

Rattus norvegicus [5] = assay: Weight gain in cholesterol-fed male rats at 79 mg/kg/day relative to control; assay type: functional
Summary of the method: (§5)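 Groups of six male Sprague–Dawley rats on a cholesterol diet received the compound in the diet, ad libitum, over 8 days. Body weight gain is reported as % change relative to untreated controls.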

Rattus norvegicus [6] = assay: Increase of HDL level in cholesterol-fed male rats by ultracentrifugation method at 79 mg/kg/day relative to control; assay type: functional
Summary of the method: (§6)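 Compound given in the diet, ad libitum, to groups of six male Sprague–Dawley rats on a cholesterol diet for 8 days. Serum lipoproteins were separated by classical ultracentrifugation, and HDL cholesterol was quantitated by an enzymatic colorimetric method. Results are reported as % change relative to untreated controls, with significance at p < 0.05 versus controls.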

Rattus norvegicus [7] = assay: Weight gain in cholesterol-fed male rats at 77 mg/kg/day relative to control; assay type: functional; summary of the method: as §5
Rattus norvegicus [8] = assay: Triglyceride level in cholesterol-fed male rats at 77 mg/kg/day relative to control; assay type: functional; summary of the method: as §3
Rattus norvegicus [9] = assay: Increase of HDL level in cholesterol-fed male rats by FPLC method at 77 mg/kg/day relative to control; assay type: functional; summary of the method: as §4
Rattus norvegicus [10] = assay: Increase of HDL level in cholesterol-fed male rats by ultracentrifugation method at 77 mg/kg/day relative to control; assay type: functional; summary of the method: as §6
Rattus norvegicus [11] = assay: Increase of total cholesterol level in cholesterol-fed male rats at 77 mg/kg/day relative to control; assay type: functional; summary of the method: as §2
Rattus norvegicus [12] = assay: Increase of Apolipoprotein A-I level in cholesterol-fed male rats at 77 mg/kg/day relative to control; assay type: functional; summary of the method: as §1
Rattus norvegicus [13] = assay: Weight gain in cholesterol-fed male rats at 55 mg/kg/day relative to control; assay type: functional; summary of the method: as §5
Rattus norvegicus [14] = assay: Increase of HDL level in cholesterol-fed male rats by ultracentrifugation method at 55 mg/kg/day relative to control; assay type: functional
Summary of the method: (§7)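 Cholesterol-fed male Sprague–Dawley rats, six per group, given drug in the diet ad libitum for 8 days. Serum lipoproteins separated by classical ultracentrifugation and HDL cholesterol measured by an enzymatic colorimetric method. Expressed as % change versus untreated controls, with significance set at p < 0.05.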

Rattus norvegicus [15] = assay: Increase of HDL level in cholesterol-fed male rats by FPLC method at 55 mg/kg/day relative to control; assay type: functional; summary of the method: as §4
[16] = target: T1, Peroxisome proliferator-activated receptor alpha (Rattus norvegicus, UniProt P37230); assay: Activity against PPAR-alpha
T1 sequence (P37230 whole entry): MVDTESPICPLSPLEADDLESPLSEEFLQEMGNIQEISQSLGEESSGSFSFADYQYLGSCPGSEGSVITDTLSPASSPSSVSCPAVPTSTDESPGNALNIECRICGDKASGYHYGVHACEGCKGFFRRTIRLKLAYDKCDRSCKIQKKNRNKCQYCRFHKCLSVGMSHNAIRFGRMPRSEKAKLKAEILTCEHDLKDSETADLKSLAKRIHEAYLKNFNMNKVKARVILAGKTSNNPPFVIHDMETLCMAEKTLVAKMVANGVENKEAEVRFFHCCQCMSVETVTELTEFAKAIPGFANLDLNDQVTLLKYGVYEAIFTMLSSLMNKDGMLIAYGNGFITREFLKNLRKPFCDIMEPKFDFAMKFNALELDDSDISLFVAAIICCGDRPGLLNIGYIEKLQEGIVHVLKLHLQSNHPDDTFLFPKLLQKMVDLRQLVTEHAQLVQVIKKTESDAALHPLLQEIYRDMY

Rattus norvegicus [17] = assay: Triglyceride level in cholesterol-fed male rats at 55 mg/kg/day relative to control; assay type: functional; summary of the method: as §3
Rattus norvegicus [18] = assay: Increase of total cholesterol level in cholesterol-fed male rats at 55 mg/kg/day relative to control; assay type: functional; summary of the method: as §2
[19] = target: T2, Peroxisome proliferator-activated receptor delta (Homo sapiens, UniProt Q03181); assay: Activity against PPAR-delta
T2 sequence (Q03181 whole entry): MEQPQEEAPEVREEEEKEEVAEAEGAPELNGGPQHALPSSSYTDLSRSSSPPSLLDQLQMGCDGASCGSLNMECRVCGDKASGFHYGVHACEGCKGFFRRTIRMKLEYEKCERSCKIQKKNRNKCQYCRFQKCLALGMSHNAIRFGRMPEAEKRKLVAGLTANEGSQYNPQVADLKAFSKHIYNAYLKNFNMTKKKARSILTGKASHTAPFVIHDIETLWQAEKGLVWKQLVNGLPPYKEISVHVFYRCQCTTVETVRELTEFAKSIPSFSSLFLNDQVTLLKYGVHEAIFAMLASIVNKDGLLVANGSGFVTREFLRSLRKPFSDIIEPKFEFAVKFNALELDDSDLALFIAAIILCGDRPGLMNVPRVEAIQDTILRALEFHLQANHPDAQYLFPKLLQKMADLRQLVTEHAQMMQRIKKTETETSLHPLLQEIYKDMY

Rattus norvegicus [20] = assay: Increase of Apolipoprotein A-I level in cholesterol-fed male rats at 55 mg/kg/day relative to control; assay type: functional; summary of the method: as §1
Rattus norvegicus [21] = assay: Triglyceride level in cholesterol-fed male rats at 62 mg/kg/day relative to control; assay type: functional; summary of the method: as §3
Rattus norvegicus [22] = assay: Increase of Apolipoprotein A-I level in cholesterol-fed male rats at 62 mg/kg/day relative to control; assay type: functional; summary of the method: as §1
Rattus norvegicus [23] = assay: Increase of total cholesterol level in cholesterol-fed male rats at 62 mg/kg/day relative to control; assay type: functional; summary of the method: as §2
Rattus norvegicus [24] = assay: Weight gain in cholesterol-fed male rats at 62 mg/kg/day relative to control; assay type: functional; summary of the method: as §5
Rattus norvegicus [25] = species: Rattus norvegicus; assay: Increase in liver enzyme Alkaline phosphatase; assay type: functional; set-up: concentration or dose not given beside the values
Rattus norvegicus [26] = assay: Increase of HDL level in cholesterol-fed male rats by FPLC method at 62 mg/kg/day relative to control; assay type: functional; summary of the method: as §4
Rattus norvegicus [27] = assay: Increase of HDL level in cholesterol-fed male rats by ultracentrifugation method at 62 mg/kg/day relative to control; assay type: functional; summary of the method: as §7
Rattus norvegicus [28] = species: Rattus norvegicus; assay: Increase in liver enzyme Alanine aminotransferase; assay type: functional
Rattus norvegicus [29] = species: Rattus norvegicus; assay: Increase in liver enzyme Aspartate aminotransferase; assay type: functional; set-up: concentration or dose not given beside the values
Rattus norvegicus [30] = assay: Triglyceride level in cholesterol-fed male rats at 78 mg/kg/day relative to control; assay type: functional; summary of the method: as §3
Rattus norvegicus [31] = assay: Increase of Apolipoprotein A-I level in cholesterol-fed male rats at 78 mg/kg/day relative to control; assay type: functional; summary of the method: as §1
Rattus norvegicus [32] = assay: Weight gain in cholesterol-fed male rats at 78 mg/kg/day relative to control; assay type: functional; summary of the method: as §5
Rattus norvegicus [33] = assay: Increase of HDL level in cholesterol-fed male rats by ultracentrifugation method at 78 mg/kg/day relative to control; assay type: functional; summary of the method: as §6
Rattus norvegicus [34] = assay: Increase of total cholesterol level in cholesterol-fed male rats at 78 mg/kg/day relative to control; assay type: functional; summary of the method: as §2
Rattus norvegicus [35] = assay: Increase of HDL level in cholesterol-fed male rats by FPLC method at 78 mg/kg/day relative to control; assay type: functional; summary of the method: as §4

CCC/N=C(\S)Nc1cc(OC)ccc1OC
Activity (Rattus norvegicus [1]): 19% | Activity (Rattus norvegicus [2]): 60% | Activity (Rattus norvegicus [3]): -23% | Activity (Rattus norvegicus [4]): 97% | Activity (Rattus norvegicus [5]): 14% | Activity (Rattus norvegicus [6]): 108%

Cc1ccc(Cl)cc1/N=C(\S)NC(C)(C)C
Activity (Rattus norvegicus [7]): 9% | Activity (Rattus norvegicus [8]): -31% | Activity (Rattus norvegicus [9]): 22% | Activity (Rattus norvegicus [10]): 30% | Activity (Rattus norvegicus [11]): -15% | Activity (Rattus norvegicus [12]): 60%

CCC/N=C(\S)Nc1cc(Cl)ccc1C
Activity (Rattus norvegicus [13]): -78% | Activity (Rattus norvegicus [14]): 83% | Activity (Rattus norvegicus [15]): 292% | EC50 [16]: > 100 µM | Activity (Rattus norvegicus [17]): -54% | Activity (Rattus norvegicus [18]): 6% | EC50 [19]: > 100 µM | Activity (Rattus norvegicus [20]): 54%

CCC/N=C(\S)Nc1cc(C)ccc1C
Activity (Rattus norvegicus [21]): -59% | Activity (Rattus norvegicus [22]): 72% | Activity (Rattus norvegicus [23]): 29% | Activity (Rattus norvegicus [24]): -38% | Activity (Rattus norvegicus [25]): 75% | Activity (Rattus norvegicus [26]): 278% | Activity (Rattus norvegicus [27]): 127%

CCCC/N=C(\S)Nc1cc(Cl)ccc1C
Activity (Rattus norvegicus [13]): -53% | Activity (Rattus norvegicus [28]): 93% | Activity (Rattus norvegicus [14]): 100% | Activity (Rattus norvegicus [15]): 203% | Activity (Rattus norvegicus [29]): 79% | Activity (Rattus norvegicus [17]): -44% | Activity (Rattus norvegicus [25]): 44% | Activity (Rattus norvegicus [18]): 39% | Activity (Rattus norvegicus [20]): 38%

CCC/N=C(\S)Nc1cc(Cl)ccc1OC
Activity (Rattus norvegicus [30]): -43% | Activity (Rattus norvegicus [31]): 58% | Activity (Rattus norvegicus [25]): 44% | Activity (Rattus norvegicus [32]): -6% | Activity (Rattus norvegicus [33]): 99% | Activity (Rattus norvegicus [34]): 49% | Activity (Rattus norvegicus [35]): 97%

Cc1ccc(Cl)cc1/N=C(\S)NCc1ccccc1
Activity (Rattus norvegicus [7]): 41% | Activity (Rattus norvegicus [8]): -21% | Activity (Rattus norvegicus [9]): 136% | Activity (Rattus norvegicus [10]): 135% | Activity (Rattus norvegicus [11]): 97% | Activity (Rattus norvegicus [12]): 27%
